# Assay results as given in ChEMBL document CHEMBL1125593, “Synthesis and biological evaluation of substituted benzenesulfonamides as novel potent membrane-bound phospholipase A2 inhibitors” (1991).
# Experiments:
# [1] = test system: membrane-bound phospholipase A2 (Oryctolagus cuniculus); assay: Tested in vitro for inhibition of phospholipase A2 (PLA2) in rabbit heart membranes.
# Rattus norvegicus [2] = assay: Compound was tested for the % inhibition rate of infarct size (myoglobin depleted area) on iv administration 15 min prior to the ligation at a dose of 0.3 mg/kg.; assay type: functional
# Rattus norvegicus [3] = assay: Compound was tested for the % inhibition rate of infarct size (myoglobin depleted area) on iv administration 15 min prior to the ligation at a dose of 1.0 mg/kg.; assay type: functional
# Rattus norvegicus [4] = assay: Compound was tested for the % inhibition rate of infarct size (myoglobin depleted area) on iv administration 15 min prior to the ligation at a dose of 0.1 mg/kg.; assay type: functional
# [5] = test system: membrane-bound phospholipase A2 (Oryctolagus cuniculus); assay: Compound was tested for the percent inhibition of phospholipase A2 (PLA2) in rabbit heart membranes at a concentration of 100 uM.
# Rattus norvegicus [6] = assay: Compound was tested for the % inhibition rate of infarct size (myoglobin depleted area) on sc administration 15 min prior to the ligation at a dose of 75.0 mg/kg.; assay type: functional; settings: route subcutaneous
# How it was run: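 Sprague-Dawley rats (180–260 g) were anesthetized with diethyl ether and the left main coronary artery was ligated 1–2 mm from its origin for 3 h. Compound was given sc 15 min before ligation, and rats dying within 3 h were excluded. Infarct size was scored as the myoglobin-depleted area by immunohistochemistry and image analysis, with inhibition taken versus untreated animals, mean ± SEM.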
# Rattus norvegicus [7] = assay: Compound was tested for the % inhibition rate of infarct size (myoglobin depleted area) on iv administration 15 min prior to the ligation at a dose of 10 mg/kg.; assay type: functional
# Rattus norvegicus [8] = assay: Compound was tested for the % inhibition rate of infarct size (myoglobin depleted area) on iv administration 15 min prior to the ligation at a dose of 1 mg/kg.; assay type: functional
Compound,IC30 [1] [nM],other results
CN(C(=O)/C=C/c1ccc([N+](=O)[O-])cc1)c1ccc(S(=O)(=O)NC2CCCCCC2)cc1,190,–
CN(C(=O)/C=C/c1ccc(S(C)(=O)=O)cc1)c1ccc(S(=O)(=O)N2CCN(CCc3ccccc3)CC2)cc1,63,–
CN(C(=O)/C=C/c1ccc(S(C)(=O)=O)cc1)c1ccc(S(=O)(=O)N2CCCN(Cc3ccccc3)CC2)cc1,64,–
Cc1cccc(CCN(C)S(=O)(=O)c2ccc(N(C)C(=O)/C=C/c3ccc(S(C)(=O)=O)cc3)cc2)n1,65,–
CN(C(=O)/C=C/c1ccc(O)c(O)c1)c1ccc(S(N)(=O)=O)cc1,13300,–
CN(C(=O)/C=C/c1ccc(S(C)(=O)=O)cc1)c1ccc(S(=O)(=O)N2CCCN(CCc3ccccc3)CC2)cc1,25,–
CN1CCC(NS(=O)(=O)c2ccc(N(C)C(=O)/C=C/c3ccc(S(C)(=O)=O)cc3)cc2)CC1,1000,–
CNS(=O)(=O)c1ccc(N(C)C(=O)/C=C/c2ccc(O)c(O)c2)cc1,44000,–
CN(C(=O)/C=C/c1ccc(S(C)(=O)=O)cc1)c1ccc(S(=O)(=O)NC2CCCCCC2)cc1,16,–
CN(C(=O)/C=C/c1ccc(O)c(O)c1)c1ccc(S(=O)(=O)NC2CCCC2)cc1,5430,–
CN(C(=O)/C=C/c1ccc(S(C)(=O)=O)cc1)c1ccc(S(=O)(=O)N2CCN(Cc3ccccc3)CC2)cc1,220,–
CN(C(=O)/C=C/c1ccc(S(C)(=O)=O)cc1)c1ccc(S(=O)(=O)NC2CCN(Cc3ccccc3)CC2)cc1,28,Inhibition rate (Rattus norvegicus [2]): 20.9%; Inhibition rate (Rattus norvegicus [3]): 22.1%; Inhibition rate (Rattus norvegicus [4]): 1.6%
NS(=O)(=O)c1ccc(NC(=O)/C=C/c2ccc(O)c(O)c2)cc1,25000,–
COC(=O)c1sccc1NC(=O)/C=C/c1ccc(O)c(O)c1,–,inhibition [5]: 31.6%
CN(C(=O)/C=C/c1ccc(S(C)(=O)=O)cc1)c1ccc(S(=O)(=O)NC2CCN(CCc3ccccc3)CC2)cc1,9,Inhibition rate (Rattus norvegicus [2]): 18.7%; Inhibition rate (Rattus norvegicus [3]): 22.5%; Inhibition rate (Rattus norvegicus [4]): 7%
CN(C(=O)/C=C/c1ccc(S(C)(=O)=O)cc1)c1ccc(S(=O)(=O)NC2CCCCN(Cc3ccccn3)C2)cc1 (stereo not drawn),49,–
CN(C(=O)/C=C/c1ccc(O)c(O)c1)c1ccc(S(=O)(=O)NC2Cc3ccccc3C2)cc1,4640,–

Compound,IC30 [1] [nM],other results
CN(C(=O)/C=C/c1ccc(O)cc1)c1ccc(S(=O)(=O)NC2CCCCCC2)cc1,1240,–
CN(C(=O)/C=C/c1ccc(-n2ccnc2)cc1)c1ccc(S(=O)(=O)NC2CCCCCC2)cc1,450,–
CN(C(=O)/C=C/c1ccc(O)c(O)c1)c1ccc(S(=O)(=O)NC2CCc3ccccc3C2)cc1 (stereo not drawn),5070,–
COc1ccc(CCN(C)CCCC(C#N)(c2ccc(OC)c(OC)c2)C(C)C)cc1OC (stereo not drawn),–,Inhibition rate (Rattus norvegicus [2]): 0.1%; Inhibition rate (Rattus norvegicus [3]): 19.2%; Inhibition rate (Rattus norvegicus [4]): 0.7%
CCN(CC)CCCC(C)Nc1c2ccc(Cl)cc2nc2ccc(OC)cc12 (stereo not drawn) [QUINACRINE],–,Inhibition rate (Rattus norvegicus [6]): 37.4%
CN(C(=O)/C=C/c1ccc(C#N)cc1)c1ccc(S(=O)(=O)NC2CCCCCC2)cc1,200,–
CN(C(=O)/C=C/c1ccc(S(C)(=O)=O)cc1)c1ccc(S(=O)(=O)NCc2ccccn2)cc1,260,–
CN(C(=O)/C=C/c1ccc(O)c(O)c1)c1ccc(S(=O)(=O)NC2CCc3ccccc32)cc1 (stereo not drawn),6100,–
CN(C(=O)/C=C/c1ccc(O)c(F)c1)c1ccc(S(=O)(=O)NC2CCCCCC2)cc1,5330,–
CC(C)CN1CCC(NS(=O)(=O)c2ccc(N(C)C(=O)/C=C/c3ccc(S(C)(=O)=O)cc3)cc2)CC1,51,–
Cc1cccc(CCNS(=O)(=O)c2ccc(N(C)C(=O)/C=C/c3ccc(S(C)(=O)=O)cc3)cc2)n1,66,Inhibition rate (Rattus norvegicus [7]): 21.9%; Inhibition rate (Rattus norvegicus [8]): 5.6%
CN(C(=O)/C=C/c1ccc(O)c(O)c1)c1ccc(S(=O)(=O)NC2CCCCC2)cc1,1450,–
CN(C(=O)/C=C/c1ccc(S(C)(=O)=O)cc1)c1ccc(S(=O)(=O)NCCc2ccccn2)cc1,210,–
CC(C)NS(=O)(=O)c1ccc(N(C)C(=O)/C=C/c2ccc(O)c(O)c2)cc1,30000,–
CN(C(=O)/C=C/c1ccc(O)c(O)c1)c1ccc(S(=O)(=O)NC2CCCCCC2)cc1,1750,–
CN(C(=O)/C=C/c1ccc(S(C)(=O)=O)cc1)c1ccc(S(=O)(=O)NC2CCCCN(Cc3ccccc3)C2)cc1 (stereo not drawn),25,–
